Assay results published in ChEMBL document CHEMBL4041550, “Structure-Activity Relationship Study of QL47: A Broad-Spectrum Antiviral Agent” (ACS Med Chem Lett, 2017).
Activity calls are given as the source filed them. The rule behind the calls is not given here.

Tests used:
[1] = Cytotoxicity against human HuH7 cells measured after 24 hrs by CellTiter-Glo luminescent cell viability assay; format: cell-based, Huh-7
How it was run: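 DENV2-infected Huh7 cells treated across a concentration range; cell viability read 24 h later. CC50 (50% cytotoxicity) derived by non-linear regression; mean ± SD of experimental duplicates, n ≥ 2 repeats.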

dengue virus type 2 [2] = assay: Antiviral activity against Dengue virus serotype 2 replicon harboring GVD mutant infected in HuH7 cells assessed as reduction in viral RNA translation at 2 uM measured at 6 hrs post infection by luciferase reporter gene assay relative to control; format: functional; parameters: scale not given: the % may be the effect or the level left
How it was run: (§1)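 Huh7 cells transfected with in vitro-transcribed nonreplicative DENV2(GVD) reporter replicon RNA, then treated immediately with compound at 2 or 10 μM. Intracellular firefly luciferase activity read 6 h post-transfection as a measure of RNA translation and expressed relative to DMSO-treated samples. Mean ± SD of experimental duplicates, n = 3 repeats.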

dengue virus type 2 [3] = assay: Antiviral activity against Dengue virus serotype 2 replicon harboring GVD mutant infected in HuH7 cells assessed as reduction in viral RNA translation at 10 uM measured at 6 hrs post infection by luciferase reporter gene assay relative to control; format: functional; parameters: scale not given: the % may be the effect or the level left; how it was run: as §1
dengue virus type 2 [4] = assay: Antiviral activity against Dengue virus serotype 2 strain New Guinea C infected in HuH7 cells assessed as reduction in log-fold change by measuring focus forming unit at 2 uM measured at 24 hrs post infection by focus forming assay relative to control; format: functional, Thailand/NGS-C/1944
How it was run: (§2)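 DENV2-infected Huh7 cells treated with compound at 2 or 10 μM. Infectious virus secreted into culture supernatants at 24 h post-infection/treatment was titred by focus-forming assay. Result expressed as log-fold change relative to DMSO treatment.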

dengue virus type 2 [5] = assay: Antiviral activity against Dengue virus serotype 2 strain New Guinea C infected in HuH7 cells assessed as reduction in log-fold change by measuring focus forming unit at 10 uM measured at 24 hrs post infection by focus forming assay relative to control; format: functional, Thailand/NGS-C/1944; how it was run: as §2
[6] = Half life in mouse hepatic microsomes at 1 uM in presence of NADPH by LC-MS/MS method; format: ADME, Microsome; details: liver microsomes
How it was run: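 Compound incubated with mouse liver microsomes; half-life (T1/2, min) of the compound reported as a measure of metabolic stability.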

dengue virus type 2 [7] = assay: Antiviral activity against Dengue virus serotype 2 strain New Guinea C infected in HuH7 cells at […] to 10 uM measured at 24 hrs post infection by focus forming assay; format: functional, cell-based; details: Thailand/NGS-C/1944
How it was run: (§3)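 Huh7 cells infected with DENV2, then treated with compound; screened at 2 and 10 μM. Infectious virus secreted into supernatant at 24 h post-infection/treatment titrated by focus-forming assay; expressed as log-fold change relative to DMSO. IC90 (1-log10 drop in infectious progeny) from concentration range by non-linear regression; mean ± SD of experimental duplicates, n ≥ 2 repeats.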

dengue virus type 2 [8] = assay: Antiviral activity against Dengue virus serotype 2 strain New Guinea C infected in HuH7 cells measured at 24 hrs post infection by focus forming assay; format: functional; details: Thailand/NGS-C/1944, Huh-7, 24 h
How it was run: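 Huh7 cells infected with DENV2, then treated with a range of compound concentrations. Viral yield measured 24 h later by titration of infectious particles in supernatants; in parallel, cell viability measured. IC90 (1-log10 reduction in infectious progeny) and CC50 derived by non-linear regression. Mean ± SD of experimental duplicates, n ≥ 2 repeats.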

Enterovirus C = assay: Antiviral activity against Polio virus Chat infected in Vero cells at 4 uM measured at 12 hrs post infection by crystal violet staining based plaque formation assay; format: functional, cell-based
How it was run: (§4)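 Vero cells infected with poliovirus or VSV, then treated with 4 μM compound for 12 h (poliovirus) or 6 h (VSV). Infectious virus released to supernatants quantified by plaque-forming assay, plotted relative to DMSO-treated samples. Mean ± SD of experimental duplicates, n ≥ 2 repeats.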

[9] = tested on: Vesicular stomatitis Indiana virus; assay: Antiviral activity against Vesicular stomatitis virus Indiana infected in Vero cells at 4 uM measured at 6 hrs post infection by crystal violet staining based plaque formation assay; format: functional, cell-based; how it was run: as §4
Vero = assay: Antiviral activity against Respiratory syncytial virus A2 infected in Vero cells at 2.5 uM pretreated for 7 days followed by viral infection by crystal violet staining based plaque formation assay; format: functional, cell-based; details: Human respiratory syncytial virus A2
Kunjin virus = assay: Antiviral activity against West Nile virus Kunjin infected in HuH7 cells at 2 uM measured at 24 hrs post infection by crystal violet staining based plaque formation assay; format: functional, cell-based
How it was run: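 Huh7 cells infected with West Nile virus, then treated with 2 μM for 24 h. Infectious virus released to supernatants quantified by plaque assay and plotted relative to DMSO-treated samples; mean ± SD of experimental duplicates, n ≥ 2 repeats.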

dengue virus type 2 [10] = assay: Antiviral activity against Dengue virus serotype 2 strain New Guinea C infected in HuH7 cells at < 10 uM measured at 24 hrs post infection by focus forming assay; format: functional, cell-based; details: Thailand/NGS-C/1944; how it was run: as §3

Row | Structure (SMILES) | CC50 at 24 h [1] | Activity (dengue virus type 2 [2]) | Activity (dengue virus type 2 [3]) | Activity (dengue virus type 2 [4]) | Activity (dengue virus type 2 [5]) | half-life at 1 µM [6] | Activity (dengue virus type 2 [7]) | IC90 (dengue virus type 2 [8]) | Activity (Enterovirus C) | Activity [9] | Activity (Vero) | Activity (Kunjin virus) | Activity (dengue virus type 2 [10])
1 | C=CC(=O)Nc1cc(-n2c(=O)ccc3cnc4ccc(-c5cnn(C)c5)cc4c32)ccc1OCCNC(C)=O | 99 µM | 39% | 90% | 1.1 log10FFU/ml | 4 log10FFU/ml | – | – | – | – | – | – | – | –
2 | C=CC(=O)Nc1cc(-n2c(=O)ccc3cnc4ccc(-c5cnn(C)c5)cc4c32)ccc1F | 105 µM | 97% | 99% | 4 log10FFU/ml | 4 log10FFU/ml | 4.5 min | – | – | – | – | – | – | –
3 | C=CC(=O)N1CCC[C@@H](n2nc(-c3ccc(Oc4ccccc4)cc3)c3c(N)ncnc32)C1 | – | – | – | – | – | – | inactive | – | – | – | – | – | –
4 | C=CC(=O)Nc1cc(-n2c(=O)ccc3ccc4ccc(-c5cnn(C)c5)cc4c32)ccc1C | > 160 µM | 76% | 95% | 4 log10FFU/ml | 4 log10FFU/ml | 4 min | – | – | – | – | – | – | –
5 | C=CC(=O)N1CCc2ccc(-n3c(=O)n(C)c4cnc5ccc(-c6cnn(C)c6)cc5c43)cc21 | 79 µM | 94% | 99% | 2.5 log10FFU/ml | 4 log10FFU/ml | 2 min | – | – | – | – | – | – | –
6 | C=CC(=O)Nc1cc(-n2c3c(ccc2=O)CCc2ccc(-c4ccc5ccncc5c4)cc2-3)ccc1C | > 160 µM | 77% | 88% | 0.5 log10FFU/ml | 0.1 log10FFU/ml | – | – | – | – | – | – | – | –
7 | Cc1ccc(-n2c(=O)ccc3ccc4ccc(-c5ccc6ccncc6c5)cc4c32)cc1NC(=O)/C=C/CN(C)C | 21 µM | 17% | 66% | 3.3 log10FFU/ml | 4 log10FFU/ml | 6.3 min | – | – | – | – | – | – | –
8 | C=CC(=O)N1CCc2ccc(-n3c(=O)n(C)c4cnc5ccc(-c6ccc7ccncc7c6)cc5c43)cc21 | 126 µM | 77% | 98% | 2 log10FFU/ml | 4 log10FFU/ml | 2 min | – | – | – | – | – | – | –
9 | C=CC(=O)Nc1cc(-n2c(=O)ccc3cnc4ccc(-c5ccc6c(c5)OCO6)cc4c32)ccc1C | 46 µM | 32% | 94% | 2.8 log10FFU/ml | 4 log10FFU/ml | 2.7 min | – | – | – | – | – | – | –
10 | C=CC(=O)N1CCc2ccc(N3C(=O)NCc4cnc5ccc(-c6cnn(C)c6)cc5c43)cc21 | 68 µM | 49% | 53% | 0.1 log10FFU/ml | 0.8 log10FFU/ml | 2 min | – | – | – | – | – | – | –
11 | C=CC(=O)Nc1cc(-n2c(=O)ccc3cnc4ccc(-c5cnn(C)c5)cc4c32)ccc1C(=O)O | > 160 µM | 3% | 19% | 0 log10FFU/ml | 0 log10FFU/ml | – | – | – | – | – | – | – | –
12 | C=CC(=O)Nc1cc(-n2c(=O)ccc3cnc4ccc(N5CCN(c6ccccc6)CC5)cc4c32)ccc1C | 44 µM | 0% | 2% | 0.1 log10FFU/ml | 0 log10FFU/ml | 5 min | – | – | – | – | – | – | –
13 | C=CC(=O)N1CCc2ccc(-n3c(=O)ccc4cnc5ccc(-c6ccc(S(=O)(=O)NC(C)(C)C)cc6)cc5c43)cc21 | 13 µM | 81% | 100% | 0 log10FFU/ml | 1.9 log10FFU/ml | 2.3 min | – | – | – | – | – | – | –
14 | C=CC(=O)Nc1cc(-n2c(=O)ccc3cnc4ccc(N5CCOCC5)cc4c32)ccc1C | 103 µM | 0% | 23% | 0.1 log10FFU/ml | 1.2 log10FFU/ml | 9 min | – | – | – | – | – | – | –
15 | C=CC(=O)Nc1cc(-n2c(=O)ccc3cnc4ccc(-c5ccc(N)nc5)cc4c32)ccc1C | 75 µM | 44% | 75% | 0.8 log10FFU/ml | 4 log10FFU/ml | 6.4 min | – | – | – | – | – | – | –
16 | C=CC(=O)Nc1cc(-n2c(=O)ccc3cnc4ccc(-c5cn[nH]c5)cc4c32)ccc1C | 77 µM | 29% | 76% | 0.8 log10FFU/ml | 4 log10FFU/ml | 6.5 min | – | – | – | – | – | – | –
17 | C=CC(=O)Nc1cc(-n2c(=O)ccc3cnc4ccc(Nc5cnn(C)c5)cc4c32)ccc1C | 107 µM | 23% | 24% | 0 log10FFU/ml | 0.4 log10FFU/ml | 7.9 min | – | – | – | – | – | – | –
18 | C=CC(=O)Nc1cc(-n2c(=O)ccc3ccc4ccc(-c5ccc6ccncc6c5)cc4c32)ccc1C | 75 µM | 82% | 94% | 1.9 log10FFU/ml | 4 log10FFU/ml | 9 min | – | – | – | – | – | – | –
19 | C=CC(=O)Nc1cc(-n2c(=O)ccc3cnc4ccc(-c5cnn(C)c5)cc4c32)ccc1C(=O)N(C)C | 83 µM | 4% | 93% | 2 log10FFU/ml | 4 log10FFU/ml | – | – | – | – | – | – | – | –
20 | C=CC(=O)Nc1cc(-n2c3c(ccc2=O)CCc2ccc(-c4cnn(C)c4)cc2-3)ccc1C | > 160 µM | 49% | 60% | 0.5 log10FFU/ml | 1 log10FFU/ml | – | – | – | – | – | – | – | –
21 | C=CC(=O)N1CCc2ccc(-n3c(=O)ccc4cnc5ccc(-c6cnn(C)c6)cc5c43)cc21 | 67 to 68 µM | 94% | 98% | 4 log10FFU/ml | 4 log10FFU/ml | 1.2 min | – | 0.343 µM | Active | Active | Active | Active | –
22 | C=CC(=O)Nc1cc(-n2c(=O)ccc3cnc4ccc(-c5cnn(C)c5)cc4c32)ccc1C | > 160 µM | 40% | 34% | 1 log10FFU/ml | 4 log10FFU/ml | 4.1 min | – | – | – | – | – | – | –
23 | C=CC(=O)Nc1cc(-n2c(=O)ccc3cnc4ccc(-c5cnc6ccccc6c5)cc4c32)ccc1C | > 160 µM | 82% | 95% | 2.7 log10FFU/ml | 4 log10FFU/ml | 1.3 min | – | – | – | – | – | – | –
24 | Cc1c(NC(=O)c2ccc(C(C)(C)C)cc2)cccc1-c1cn(C)c(=O)c(Nc2ccc(C(=O)N3CCOCC3)cc2)n1 | – | – | – | – | – | – | inactive | – | – | – | – | – | –
25 | CCC(=O)N1CCc2ccc(-n3c(=O)ccc4cnc5ccc(-c6cnn(C)c6)cc5c43)cc21 | – | – | – | – | – | – | – | – | – | – | – | – | inactive
26 | C=CC(=O)Nc1cc(-n2c(=O)ccc3cnc4ccc(-c5ccc(NS(C)(=O)=O)cc5)cc4c32)ccc1C | – | – | – | – | – | – | inactive | – | – | – | – | – | –
27 | C=CC(=O)Nc1cc(-n2c(=O)ccc3ccc4ccc(-c5cn[nH]c5)cc4c32)ccc1C | 29 µM | 39% | 79% | 2 log10FFU/ml | 4 log10FFU/ml | 4 min | – | – | – | – | – | – | –
